According to paper PMC8286339 (ACS chemical biology, 2021):
NAH = SAM mimic in which the sulfonium ion is replaced by a nitrogen atom; C3 = 3-carbon linker to the N-terminal alpha-amine

Key:
[1] = biological target: T1, NTMT1 (Homo sapiens, UniProt Q9BV86); details: read-out: Ki, app; previously developed NTMT1 bisubstrate inhibitors; cited from earlier work
T1 sequence (Q9BV86 1-223): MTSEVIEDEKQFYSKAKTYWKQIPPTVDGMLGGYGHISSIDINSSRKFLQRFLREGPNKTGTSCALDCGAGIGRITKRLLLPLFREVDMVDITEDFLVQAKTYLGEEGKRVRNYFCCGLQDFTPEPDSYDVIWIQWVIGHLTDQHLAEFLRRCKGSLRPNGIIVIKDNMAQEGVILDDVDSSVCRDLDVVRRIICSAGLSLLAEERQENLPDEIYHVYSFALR

[2] = biological target: T2, HemK2/KMT9-Trm112 complex (Homo sapiens, UniProt Q9Y5N5); assay: HemK2-Trm112 methylation inhibition assay; format: biochemical; details: read-out: inhibition of activity
T2 sequence (Q9Y5N5 1-214): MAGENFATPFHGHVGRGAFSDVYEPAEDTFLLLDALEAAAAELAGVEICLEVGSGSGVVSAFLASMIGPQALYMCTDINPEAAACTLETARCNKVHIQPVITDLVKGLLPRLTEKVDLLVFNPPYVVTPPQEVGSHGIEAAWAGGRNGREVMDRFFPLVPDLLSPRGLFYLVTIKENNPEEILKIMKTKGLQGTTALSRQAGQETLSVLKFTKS
T2 sequence (Q9UI30 1-125 partner): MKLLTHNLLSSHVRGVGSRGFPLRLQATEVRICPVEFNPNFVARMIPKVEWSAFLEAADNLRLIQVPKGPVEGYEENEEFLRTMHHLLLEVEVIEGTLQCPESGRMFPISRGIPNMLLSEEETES

[3] = biological target: protein N-terminal methyltransferase 1 (NTMT1), purified recombinant (human) (UniProt Q9BV86); assay: SAHH-coupled fluorescence enzyme inhibition assay
[4] = biological target: T1, NTMT1; assay: Pull-down from HeLa cell lysates with immobilized probe, anti-NTMT1 Western blot; format: binding; details: 700 mM NaCl wash
Procedure, shortened: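 Lysate was incubated overnight with probe-loaded streptavidin resin, optionally with competitor (10 mM stock) added first; resin alone served as control. Washes used IP buffer, then 700 mM NaCl. Boiled-bead eluates were run on SDS-PAGE and blotted with anti-NTMT1 (1:1000, 4°C overnight) and HRP secondary, with ECL detection.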

[5] = biological target: T1, NTMT1; format: binding; details: probe immobilized on streptavidin beads
Procedure, shortened: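 Biotinylated probe (100 µM) was loaded overnight onto streptavidin resin in 20 mM Tris, 50 mM KCl, pH 7.5. Purified NTMT1 was bound for 4 h in the same buffer plus 1 mM DTT, then washed until no protein was detected. Elution was stepwise with 500 mM, 1 M, 2 M and 4 M NaCl, moving to the next step once eluate protein approached 0 mg/mL.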

Row | Molecule | Ki [1] | Ki [3] | further results
1 | CC[C@H](C)[C@H](NC(=O)[C@H](CCCNC(=N)N)NC(=O)[C@H](CCCCN)NC(=O)[C@@H]1CCCN1C(=O)CNCCCCN(CC[C@H](N)C(=O)O)C[C@H]1O[C@@H](n2cnc3c(N)ncnc32)[C@H](O)[C@@H]1O)C(=O)N[C@@H](C)C(N)=O [NAH-C4-GPKRIA] | 0.13 ± 0.04 nM |  | 
2 | Nc1ncnc2c1ncn2[C@@H]1O[C@H](C[C@@H](N)CC[C@H](N)C(=O)O)[C@@H](O)[C@H]1O [sinefungin] |  |  | inhibition at 100 µM [2]: ~50%
3 | NAH-C3-GPK (compound 3) (peptide) |  | 41 nM | 
4 | NAH-C3-GPKK-biotin [Probe 6] |  |  | enrichment of NTMT1 from HeLa cell lysates [4]: enriched; salt concentration at which NTMT1 was eluted off the probe [5]: 4 M NaCl
5 | NAH-C3-PPKRIA ({NAH-C3}-PPKRIA-NH2) | 39 ± 10 nM |  | 
6 | NAH-C4-GPK (compound 4) (peptide) |  | 44 nM | 
